Legend:
hOATP1B3 = molecular target: T1, hOATP1B3 (Homo sapiens, UniProt Q9NPD5); assay: Cellular uptake and kinetics in HEK293-hOATP1B3 vs Mock cells; format: in vitro ADME; conditions: 100 μmol/L, substrate if >2-fold of wild type
T1 sequence (Q9NPD5 1-702): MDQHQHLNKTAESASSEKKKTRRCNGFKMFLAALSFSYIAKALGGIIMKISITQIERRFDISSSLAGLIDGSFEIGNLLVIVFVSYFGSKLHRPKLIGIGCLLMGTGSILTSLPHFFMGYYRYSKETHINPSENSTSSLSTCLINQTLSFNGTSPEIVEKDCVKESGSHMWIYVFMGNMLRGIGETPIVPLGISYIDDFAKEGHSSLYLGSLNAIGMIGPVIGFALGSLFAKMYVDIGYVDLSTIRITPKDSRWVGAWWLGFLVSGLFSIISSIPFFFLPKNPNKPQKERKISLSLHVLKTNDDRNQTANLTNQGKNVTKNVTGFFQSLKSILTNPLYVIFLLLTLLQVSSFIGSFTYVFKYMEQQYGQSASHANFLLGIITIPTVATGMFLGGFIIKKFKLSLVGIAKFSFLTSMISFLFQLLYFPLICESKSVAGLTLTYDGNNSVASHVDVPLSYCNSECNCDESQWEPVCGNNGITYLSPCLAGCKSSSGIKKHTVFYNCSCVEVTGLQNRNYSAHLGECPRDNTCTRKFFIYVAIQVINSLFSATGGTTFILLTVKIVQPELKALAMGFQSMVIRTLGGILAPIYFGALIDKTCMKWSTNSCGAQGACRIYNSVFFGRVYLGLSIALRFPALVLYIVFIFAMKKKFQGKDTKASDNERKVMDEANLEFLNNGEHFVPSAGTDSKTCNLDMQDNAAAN
Method in brief: (§1)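 Transfected cells and matching Mock cells were seeded at 2 × 10⁵ cells/mL and grown 2 days. After a DPBS (pH 7.4) wash and 10 min preincubation at 37 °C, cells took up 100 μmol/L test compound for 2–5 min at 37 °C. Uptake was stopped with three ice-cold DPBS washes, followed by methanol extraction and HPLC–MS. Values were normalised to BCA protein and compared with Mock.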

hOATP1B1 = molecular target: T2, hOATP1B1 (Homo sapiens, UniProt Q9Y6L6); assay: Inhibition of 3H-ES uptake in HEK293-hOATP1B1 cells; format: in vitro ADME; conditions: 100 μmol/L IPT, ISP; 100 μg/mL AD extract; substrate 3H-ES
T2 sequence (Q9Y6L6 1-691): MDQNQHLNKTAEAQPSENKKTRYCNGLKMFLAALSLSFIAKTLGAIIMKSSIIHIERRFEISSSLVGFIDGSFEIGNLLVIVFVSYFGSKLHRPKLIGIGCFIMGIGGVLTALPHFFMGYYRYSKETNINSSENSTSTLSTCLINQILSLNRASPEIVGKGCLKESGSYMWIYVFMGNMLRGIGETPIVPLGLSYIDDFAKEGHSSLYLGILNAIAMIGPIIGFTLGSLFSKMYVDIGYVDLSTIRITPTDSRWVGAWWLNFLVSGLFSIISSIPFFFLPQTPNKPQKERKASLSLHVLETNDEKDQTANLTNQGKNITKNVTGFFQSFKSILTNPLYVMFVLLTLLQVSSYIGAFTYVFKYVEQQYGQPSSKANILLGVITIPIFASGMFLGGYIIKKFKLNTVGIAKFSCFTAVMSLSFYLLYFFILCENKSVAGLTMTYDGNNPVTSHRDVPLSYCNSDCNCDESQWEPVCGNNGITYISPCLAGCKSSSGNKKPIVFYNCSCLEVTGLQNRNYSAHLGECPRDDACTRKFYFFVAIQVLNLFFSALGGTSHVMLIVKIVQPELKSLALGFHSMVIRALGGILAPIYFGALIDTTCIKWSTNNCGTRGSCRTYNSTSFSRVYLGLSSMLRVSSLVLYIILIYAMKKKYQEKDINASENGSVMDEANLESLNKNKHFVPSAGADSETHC
Method in brief: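 HEK293 cells stably overexpressing the human transporter, grown in DMEM with 10% FBS and penicillin/streptomycin at 5% CO₂, then seeded in 24-well plates and used at confluence. Cells incubated at 37 °C for 2 min with 50 nmol/L ³H-estrone sulfate, with or without test compound or extract; final DMSO below 0.5%. Stopped by three cold DPBS washes, lysed in 0.1 mol/L NaOH, and counted by liquid scintillation (DPM).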

mOatp1b2 = assay: qRT-PCR of mOatp1b2 mRNA in liver of treated mice; format: in vivo; conditions: mice given 20 mg/kg TDE with 20 mg/kg IPT, ISP or 200 mg/kg AD extract, 4 h
mice kidney slices = assay: In vitro uptake of TDE in mice kidney slices; format: in vitro ADME, Kunming mice; conditions: TDE 10 μmol/L
Method in brief: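 Kunming mice (20–25 g, fasted 12 h) were anaesthetised with urethane, and kidney or liver was decapsulated into ice-cold oxygenated buffer at pH 7.5. Slices of about 30 mg were preincubated 5 min under carbogen at 4 or 37 °C. They were then incubated with 10 μmol/L test compound for 5, 10 or 30 min, with or without reference OAT1/OAT3 or OATP inhibitors or co-ingredients. Slices were then washed, blotted, weighed and homogenised, then extracted with methanol and an internal standard for HPLC–MS.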

mOatp1a4 = assay: qRT-PCR of mOatp1a4 mRNA in liver of treated mice; format: in vivo; conditions: mice given 20 mg/kg TDE with 20 mg/kg IPT, ISP or 200 mg/kg AD extract, 4 h
hOAT1 = molecular target: T3, hOAT1 (Homo sapiens, UniProt Q4U2R8); assay: Cellular uptake in MDCK-hOAT1 vs Mock cells; format: in vitro ADME; conditions: 100 μmol/L, substrate if >2-fold of wild type
T3 sequence (Q4U2R8 1-563): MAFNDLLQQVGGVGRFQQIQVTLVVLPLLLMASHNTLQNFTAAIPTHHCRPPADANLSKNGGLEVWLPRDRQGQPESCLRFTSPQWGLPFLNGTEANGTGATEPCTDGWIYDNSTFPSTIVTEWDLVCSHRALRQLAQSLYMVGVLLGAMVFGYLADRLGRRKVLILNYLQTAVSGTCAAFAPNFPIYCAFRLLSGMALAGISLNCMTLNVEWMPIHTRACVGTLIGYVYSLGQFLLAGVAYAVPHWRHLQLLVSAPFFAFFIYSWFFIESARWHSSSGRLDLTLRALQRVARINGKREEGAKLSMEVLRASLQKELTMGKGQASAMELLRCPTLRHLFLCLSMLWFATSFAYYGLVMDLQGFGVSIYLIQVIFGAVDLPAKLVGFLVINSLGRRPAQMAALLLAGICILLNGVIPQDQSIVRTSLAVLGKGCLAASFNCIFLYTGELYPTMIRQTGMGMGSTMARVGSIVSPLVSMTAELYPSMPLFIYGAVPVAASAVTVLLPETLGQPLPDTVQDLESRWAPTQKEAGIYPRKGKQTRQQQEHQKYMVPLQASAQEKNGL
Method in brief: as §1

Compound | accumulation in HEK293-hOATP1B3 vs HEK293 wild type (hOATP1B3) | inhibition to hOATP1B1 (hOATP1B1) | mRNA level of mOatp1b2 decreased to, compared to TDE alone (mOatp1b2) | effect on the uptake of TDE in kidney slices (mice kidney slices) | mRNA level of mOatp1a4 decreased to, compared to TDE alone (mOatp1a4) | accumulation in MDCK-hOAT1, fold higher than in MDCK-Mock (hOAT1)
CC(C)=CCOc1c2ccoc2cc2oc(=O)ccc12 [ISP, isoimperatorin] | no significant differences | weak or no inhibition | 50% | significant inhibition | 61% | ~3.40 fold
CC(C)=CCOc1c2occc2cc2ccc(=O)oc12 [IPT, imperatorin] | no significant differences | weak or no inhibition | 61% | significant inhibition | 36% | ~4.92 fold
